Kir21 block: Kir2.1 (mouse) channel inhibition; B-score at 10 µM; AID 1672; 0.85% of 310,000 active; HEK293-Kir2.1, FluxOR thallium flux fluorescence; active compounds read low;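 active = fluorescence ratio B-score at or below minus 3 SD of library scores, with starting-brightness B-score within 2 SD, cut at about -4.2 in these data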;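 also: channel flux triggered by added potassium and thallium sulfate stimulus; B-score of peak minus minimum fluorescence over baseline after thallium stimulus; more negative B-score means stronger Kir2.1 block with less thallium influx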
KCNK9 block: blocks the human KCNK9 two-pore domain potassium channel; Q9NPC2; HEK293 KCNK9, FluxOR thallium flux fluorescence; active compounds read low; B-score at 10 µM; 1.2% of 310,000 active;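 active = ratio B-score over 3 SD below the library mean, with starting fluorescence within 5 SD of its mean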;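 also: negative B-score means less thallium flux so channel inhibition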
hERG rescue: compounds protecting human hERG from proarrhythmic drug block | Q12809 | CHO-hERG, FluxOR thallium flux, dofetilide IC70 present | activation (rescue from dofetilide block), less the hit threshold, % at 10 µM | 0.51% of 310,000 active;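 active = activation above the mean of controls blocked by dofetilide plus 5 SD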;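 also: thallium influx through hERG after potassium depolarization seen as dye fluorescence rise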
KCNQ1 block: blocks the human KCNQ1 potassium channel. P51787. CHO-K1 KCNQ1, FluxOR thallium flux fluorescence; active compounds read high. B-score at 10 µM. 1.3% of 310,000 active;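 active = compounds whose thallium flux B-score, printed positive for inhibition, exceeds three library SD while starting fluorescence stays within three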;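 also: channel opened by potassium depolarization with thallium stimulus after 20 min compound exposure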
Target sequence (P51787 whole entry, looked up): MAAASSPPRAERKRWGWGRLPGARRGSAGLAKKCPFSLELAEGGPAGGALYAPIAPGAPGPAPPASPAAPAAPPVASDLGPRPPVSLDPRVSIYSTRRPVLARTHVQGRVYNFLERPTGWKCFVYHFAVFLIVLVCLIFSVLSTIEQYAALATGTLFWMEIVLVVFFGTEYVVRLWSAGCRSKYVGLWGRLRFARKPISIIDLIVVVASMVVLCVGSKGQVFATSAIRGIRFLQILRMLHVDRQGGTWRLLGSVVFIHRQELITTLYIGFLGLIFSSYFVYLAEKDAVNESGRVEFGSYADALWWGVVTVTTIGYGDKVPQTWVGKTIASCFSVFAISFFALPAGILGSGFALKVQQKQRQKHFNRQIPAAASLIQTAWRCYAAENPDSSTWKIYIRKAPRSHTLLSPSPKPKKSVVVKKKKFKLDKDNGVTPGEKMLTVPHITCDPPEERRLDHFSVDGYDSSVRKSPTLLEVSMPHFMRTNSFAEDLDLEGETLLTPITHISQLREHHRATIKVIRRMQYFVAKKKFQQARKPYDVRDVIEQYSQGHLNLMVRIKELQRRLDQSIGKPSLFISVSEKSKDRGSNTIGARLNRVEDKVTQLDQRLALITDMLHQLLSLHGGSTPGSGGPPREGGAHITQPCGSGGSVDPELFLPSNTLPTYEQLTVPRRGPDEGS
KCNK3 inh: human KCNK3 channel inhibition, primary screen; B-score at 10 µM; O14649; AID 602410; 0.84% of 340,000 active; CHO-KCNK3 thallium flux, FluxOR fluorescence; active compounds read low;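 active = B-score under library mean minus 4 SD, starting fluorescence ratio at most library mean plus 5 SD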;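 also: more negative B-score means stronger inhibition of thallium flux through KCNK3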
KCNQ1 pot: potentiators or activators of human KCNQ1 potassium channel; CHO-K1 KCNQ1, thallium flux FluxOR fluorescence; active compounds read high; 0.35% of 310,000 active; B-score at 10 µM;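 active = fluorescence ratio B-score, a plate-corrected score, at least three library SD, with initial intensity B-score within 5 SD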
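assay system = CHO-K1 cells stably expressing KCNQ1 | medium = assay buffer, equal DMSO in all wells | timing = 37 °C overnight plating, 90-min dark dye load, 20-min compound pretreatment | measured by = kinetic FluxOR thallium fluorescence, 10-s 1-Hz baseline, 110-s post-stimulus read | measure = fluorescence change relative to baseline, converted to B score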
Of the large screens only hits and unclear results are named; the others gave an inactive call. This is a sample that favours compounds with a hit; in the whole collection about 3.7% have one here.

COc1ccc(C(=O)C2CCCN(Cc3cccn3-c3nccs3)C2)cc1OC (configuration not stated)	none
CCN(CC)c1ccc(CNc2nc3ccccc3n2CCN2CCCCC2)cc1	KCNQ1 block 7
S=C(NCc1ccccc1)N1CCn2cccc2C1c1cccnc1 (configuration not stated)	none
CC(C)(C)c1ccc(NC(=O)NC2CCCc3ccccc32)cc1 (configuration not stated)	KCNQ1 block 6
N#Cc1ccccc1OCC(=O)OCC(=O)NC1CC1	none (no result: Kir21 block, KCNK9 block, hERG rescue, KCNQ1 block, KCNQ1 pot)
COc1ccc(S(=O)(=O)Nc2cc3c(C(C)=O)c(C)oc3c3ccccc23)cc1	KCNK9 block -7.33
CCCCc1cc(=O)oc2cc(OCC(=O)NC3CCN(Cc4ccccc4)CC3)ccc12	none
NC(=O)C1(NC2CCCCC2)CCN(Cc2ccccc2)CC1	none (no result: Kir21 block, KCNK9 block, hERG rescue, KCNQ1 block, KCNQ1 pot)
CCOC(=O)c1cc(-c2nnc(-c3ccc(Oc4ccccc4)cc3)o2)c(C)nc1C	KCNK3 inh -10
CCOC(=O)c1c(CSc2ccccc2)n(C)c2ccc(O)c(CN3CCOCC3)c12	Kir21 block -5.4
COc1cc(NC(=O)c2ccccc2OCc2ccccc2)cc(OC)c1OC	hERG rescue 11.2
CC(=O)c1ccc(NC(=O)C(C)N(C)CC(=O)Nc2ccc(N3CCOCC3)cc2)cc1 (configuration not stated)	hERG rescue 4.6
COc1ccc(-c2cc(C(=O)OCC(=O)NC(C)C)c3ccccc3n2)cc1	Kir21 block -4.4
Cc1ccc(C)c(N2CCN(c3nc4ccccc4c(=O)n3Cc3ccccc3)CC2)c1	KCNK9 block -7.61
CC(C)NC(=O)/C(C#N)=C\c1ccc(N(C)C)o1	KCNK9 block -7
Oc1c(N=NC(=S)Nc2ccccc2F)c2ccccc2n1Cc1ccccc1	hERG rescue 59, KCNQ1 pot 10
NS(=O)(=O)c1ccc(NC(=O)Nc2ccc3c(c2)OCO3)cc1	none
O=C(Cc1ccccc1)Nc1ccccc1Sc1ccccc1	Kir21 block -9.2
Cc1ccc(NC(=O)c2cccs2)cc1	none
CCOc1ccc(C(=O)Nc2ccc(N3CCN(C(C)=O)CC3)cc2)cc1[N+](=O)[O-]	none
CN(Cc1ccccc1F)C(=O)c1sccc1-c1ccccc1	Kir21 block -11.8
CC(C)Oc1cccc(C(=O)Nc2ccccc2N2CCOCC2)c1	none
COc1ccc(NC(=O)CCC(=O)c2ccc(F)cc2)cc1	none (no result: Kir21 block, KCNK9 block, hERG rescue, KCNQ1 block, KCNQ1 pot)
CS(=O)(=O)N(Cc1ccccc1)c1ccc(C(=O)Nc2ccc(C(N)=O)cc2)cc1	hERG rescue 46
Nc1nc2n(n1)C(=O)CC(c1ccc(Cl)cc1)N2 (configuration not stated)	hERG rescue 5.0
COC(=O)c1ccccc1Sc1c(/C=N/OC(=O)c2ccccc2)c(C(F)(F)F)nn1C	none
Cc1nc(Sc2nnnn2-c2ccccc2)c(C#N)c(C)c1C	Kir21 block -4.87
CCn1c(COc2cccc3ccccc23)nnc1SCC(=O)OC1CCCCC1	KCNQ1 block 10
S=C(Nc1ccccc1Cl)N(CCN1CCCCC1)Cc1ccco1	none
N#CC1=C(N)N(c2ccccc2)C(c2cccc([N+](=O)[O-])c2)C1(C#N)C#N (configuration not stated)	Kir21 block -9.7
OC(COc1ccc2cc(Br)ccc2c1)CN1CCCC1 (configuration not stated)	Kir21 block -6.8
CC1=NN(c2ccc(C)c(C)c2)C(=O)C1C(c1cccc(O)c1)C1C(=O)N(c2ccc(C)c(C)c2)N=C1C (configuration not stated)	KCNK9 block -9.8
CC(C)c1ccccc1-n1c(SCC(=O)N2CCc3ccccc3C2)nc2ccccc2c1=O	KCNQ1 block 9
COc1ccc(CC(=O)Nc2nc(-c3ccc(OC)c(OC)c3)cs2)cc1OC	none
COc1ccc(OC)c(-c2cc(C(=O)N3CCc4ccccc4C3)no2)c1	KCNQ1 block 6
C/C(=N\NC(=O)CSCc1ccccc1Cl)c1cc(O)ccc1O	hERG rescue 4.7
O=C(NC1CCCCC1)C1CCCN(S(=O)(=O)c2cccc3cccnc23)C1 (configuration not stated)	none
Cc1ccccc1Cn1c(O)c(N=NC(=S)Nc2ccccc2F)c2ccccc21	hERG rescue 36
CCOc1ccc2nc(SCC(=O)NNC(=O)c3ccco3)c(C)cc2c1	none
Cc1ccc(C(=O)OCC(=O)c2c[nH]c3ccccc23)cc1	none
CC1CCCN(c2ccc(C(=O)Nc3ccc4c(c3)OCO4)cc2[N+](=O)[O-])C1 (configuration not stated)	KCNQ1 block 6
CCOc1ccc(-n2c(-c3ccccc3)c[n+]3c2CCCCC3)cc1	KCNQ1 block 8
COc1ccc(S(=O)(=O)NCC2CCCN(Cc3ccc(O)cc3)C2)cc1 (configuration not stated)	none
COC(=O)/C=C1\OC(c2ccccc2)=CC1=O	Kir21 block -10, KCNQ1 block 8 (no result: KCNK3 inh)
CCOc1ccc(NC(=S)Nc2ccc(OCC)cc2)cc1	none
CCOC(=O)c1oc2ccc(S(=O)(=O)n3nc(-c4ccc(OC)cc4)cc3N)cc2c1C	KCNQ1 pot 9
c1ccc(Cn2c(NCc3ccncc3)nc3ccccc32)cc1	none
CN1CCCC1CCNC1C2CC3CC(C2)CC1C3 (configuration not stated)	Kir21 block -4.68
O=C(COC(=O)c1c2c(nc3ccccc13)/C(=C/c1cccc([N+](=O)[O-])c1)CCC2)NC1CCS(=O)(=O)C1 (configuration not stated)	none
COC(=O)c1ccc(NC(=O)Nc2ccc(F)c(Cl)c2)cc1	KCNQ1 block 6
Cc1nc2ccc(OC(=O)c3ccccc3)cc2s1	Kir21 block -4.79
CC(C)OC(=O)c1ccccc1C(=O)c1ccc(N)c([N+](=O)[O-])c1	Kir21 block -5.29
CC(CCc1ccccc1)NC(=O)Cc1ccccc1 (configuration not stated)	none
c1ccc(COc2ccc(OCCCCN3CCCCC3)cc2)cc1	Kir21 block -4.7
O=C(c1ccc2c(c1)OCO2)C1CCCN(Cc2cn[nH]c2-c2cccc(F)c2)C1 (configuration not stated)	none
CCOCC(=O)Nc1ccccc1C(=O)OCC	none
CC(Oc1ccccc1)C(=O)N1CCCc2ccccc21 (configuration not stated)	Kir21 block -5.5
Cc1cc(C)c(/C=N/NC(N)=O)c(C)c1/C=N/NC(N)=O	none
COc1ccccc1OCc1ccc(C(=O)Nc2ccc(Cl)cn2)o1	none
O=C(Nc1cccc(NC(=O)c2ccc(-c3cccc(Br)c3)o2)c1)c1ccco1	KCNK9 block -12
COc1ccc(CC(NC(C)=O)C(=O)NC2CCN(C(=O)Nc3ccccc3C)CC2)cc1OC (configuration not stated)	none
COc1ccccc1Cn1c(C(C)C)nc2ccccc21	Kir21 block -5
CC1CCN(C(=S)c2cn(Cc3ccccc3F)c3ccccc23)CC1	KCNK9 block -6.6
COc1ccc(Cl)cc1CN1CCN(c2nc(C)cc(C)c2C#N)CC1	KCNK3 inh -9.63

High-throughput results from PubChem.
